Data reported in ChEMBL document CHEMBL3351356, “Development of a novel class of mitochondrial ubiquinol-cytochrome c reductase binding protein (UQCRB) modulators as promising antiangiogenic leads” (J Med Chem, 2014).
≈ marks a conversion by molar mass, not a printed value. Values belong to the molecule of their own block, whether it stands above or below them. Calls of active or inactive are those of the source. The rule behind the calls is not given here.

Assays:
[1] = molecular target: T1, Cytochrome b-c1 complex subunit 7 (Homo sapiens, UniProt P14927); experiment: Modulation of UQCRB in human HepG2 cells assessed as inhibition of HIF-1alpha for 4 hrs under 1%O2 by Western blot analysis; assay type: cell-based
T1 sequence (P14927 whole entry): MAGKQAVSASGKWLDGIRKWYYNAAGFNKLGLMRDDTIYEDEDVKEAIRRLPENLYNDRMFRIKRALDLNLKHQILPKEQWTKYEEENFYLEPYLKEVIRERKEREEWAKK
In short: (§1)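 HepG2 cells pretreated with compound for 30 min, then exposed to 1% O₂ for 4 h. HIF-1α and tubulin measured by Western blot and quantified by densitometry.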

Mus musculus = experiment: Toxicity in human U87MG cells implanted into Balb C mouse assessed as body weight loss at 20 mg/kg, ip every other day measured on day 18; assay type: organism-based, U-87MG ATCC; set-up: dose 20 mg/kg, route intraperitoneal; details: in vivo
In short: (§2)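 Female athymic Balb C nu/nu mice, 4 weeks old, implanted subcutaneously in the dorsal flank with 5 × 10⁶ U87MG cells in PBS/Matrigel (1:1). At palpable tumors (50−100 mm³), randomized into two groups (n = 8). Dosed intraperitoneally with vehicle or 20 mg/kg every other day. Tumor volume and body weight followed over 17 days.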

[2] = Thermodynamic solubility in PBS by HPLC; assay type: physicochemical; details: read-out: Therm_solubility
[3] = Thermodynamic solubility in H2O by HPLC; assay type: physicochemical; details: water; read-out: Therm_solubility
[4] = Antitumor activity against human U87MG cells assessed as inhibition of cell growth after 72 hrs by MTT assay; assay type: functional, cell-based, U-87MG ATCC; details: U-87 MG
Chorioallantoic membrane [5] = experiment: Antiangiogenic activity in chicken chorioallantoic membrane assessed as inhibition of blood vessel formation (reference value: 23%); assay type: functional, cell membranes; details: Gallus gallus, dose or concentration not given here
In short: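 Fertilized chick eggs held at 37 °C in a humidified incubator; about 2 mL albumin withdrawn on day 3. Compound-loaded Thermanox coverslips placed on the CAM of 4.5-day embryos; retinoic acid served as positive control. Result given as percent positive eggs of eggs tested.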

U-87MG ATCC [6] = experiment: Antitumor activity against human U87MG cells implanted into Balb C mouse assessed as inhibition of tumor growth at 20 mg/kg, ip every other day measured on day 18; assay type: functional, organism-based; set-up: dose 20 mg/kg; in short: as §2
[7] = molecular target: T2, Cytochrome b-c1 complex subunit 7 (Homo sapiens) (UniProt P14927); experiment: Displacement of biotin-labeled terpestacin from UQCRB (unknown origin) by surface plasmon resonance; details: concentration not given here
T2 sequence (whole entry): T1 sequence (P14927 whole entry)
In short: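 Biotin (control) and biotinylated terpestacin immobilized on a streptavidin sensor chip. Competitor (25 μM) incubated with purified UQCRB (25 μM) in pH 7.4 buffer (10 mM HEPES, 150 mM NaCl, 3 mM EDTA). Complexes injected at 30 μL/min; chip regenerated with 50 mM NaOH. Binding taken as resonance on biotinylated terpestacin minus resonance on biotin.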

HUVEC [8] = experiment: Antiangiogenic activity in HUVEC assessed as inhibition of VEGF-induced invasion by Transwell chyamber system; assay type: functional, cell-based; details: Homo sapiens
In short: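 HUVECs serum-starved, then stimulated with VEGF with or without compound. Invasion measured in Transwell chambers with 8.0 μm pore polycarbonate filter inserts; invaded cells counted by light microscope at 100×. Basal invasiveness of HUVECs in serum-free medium normalized to 100%. Mean ± SE of three independent experiments.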

U-87MG ATCC [9] = experiment: Antitumor activity against human U87MG cells implanted into Balb C mouse assessed as HIF1alpha expression in tumor at 20 mg/kg, ip every other day measured on day 18 by immunohistochemical staining; assay type: functional, organism-based; set-up: dose 20 mg/kg
In short: (§3)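 Paraffin tumor sections (4 μm) incubated overnight at 4 °C with anti-CD31, anti-HIF-1α or anti-VEGF antibodies. Then FITC- or Alexa-conjugated secondary antibodies for 45 min at room temperature, with DAPI counterstain.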

U-87MG ATCC [10] = experiment: Antitumor activity against human U87MG cells implanted into Balb C mouse assessed as decrease in microvessel density at 20 mg/kg, ip every other day measured on day 18; assay type: functional, organism-based; set-up: dose 20 mg/kg
[11] = molecular target: T2, Cytochrome b-c1 complex subunit 7 (Homo sapiens); experiment: Binding affinity to UQCRB in human HepG2 cells assessed as inhibition of hypoxia-induced mitochondrial ROS generation under 1%O2 for 10 mins after 30 mins by MitoSOX Red fluorescence assay; assay type: cell-based
In short: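 HepG2 cells pretreated with compound for 30 min, then held at 1% O₂ for 10 min. Loaded with MitoSOX Red (5 μM) for 10 min, lysed and centrifuged. Fluorescence of protein-normalized supernatant read at ex 510 / em 580 nm. Mean ± SE of three independent experiments.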

HepG2 [12] = experiment: Inhibition of hypoxia-induced VEGF expression in human HepG2 cells at 1 to 5 uM for 30 mins followed by 1%O2 for 16 hrs by ELISA; assay type: functional, cell-based
In short: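 HepG2 cells pretreated with compound for 30 min, then exposed to 1% O₂ for 16 h. VEGF protein in culture supernatant measured by VEGF-specific ELISA. Mean ± SE of three independent experiments.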

U-87MG ATCC [13] = experiment: Antitumor activity against human U87MG cells implanted into Balb C mouse assessed as CD31 expression in tumor at 20 mg/kg, ip every other day measured on day 18 by immunohistochemical staining; assay type: functional, organism-based; set-up: dose 20 mg/kg; in short: as §3
U-87MG ATCC [14] = experiment: Antitumor activity against human U87MG cells implanted into Balb C mouse assessed as VEGF expression in tumor at 20 mg/kg, ip every other day measured on day 18 by immunohistochemical staining; assay type: functional, organism-based; set-up: dose 20 mg/kg; in short: as §3
[15] = molecular target: T2, Cytochrome b-c1 complex subunit 7 (Homo sapiens); experiment: Modulation of UQCRB in human HepG2 cells assessed as inhibition of HIF-1alpha accumulation at 1 to 10 uM for 4 hrs under 1%O2 by Western blot analysis; assay type: cell-based; in short: as §1
HUVEC [16] = experiment: Antiangiogenic activity in HUVEC assessed as inhibition of VEGF-induced tube formation by optical microscopy; assay type: functional, cell-based; details: Homo sapiens
In short: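 Serum-starved HUVECs on Matrigel, VEGF-stimulated with or without compound. Connected cells counted in random fields at 100× and divided by total cells in the same field. Basal tube formation in serum-free medium normalized to 100%. Mean ± SE of three independent experiments.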

Chorioallantoic membrane [17] = experiment: Toxicity in chicken chorioallantoic membrane assessed as induction of rupture of pre-existing vessels; assay type: cell membranes, Gallus gallus; details: in vivo
HUVEC [18] = experiment: Toxicity in HUVEC assessed as reduction in cell viability by trypan blue staining method; assay type: cell-based; details: human
In short: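 HUVECs tested by trypan blue staining, run in parallel with the VEGF-stimulated invasion and tube formation assays at the same concentrations.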

HepG2 [19] = experiment: Cytotoxicity against human HepG2 cells assessed as effect on cell viability at 1 to 20 uM after 72 hrs by MTT assay; assay type: cell-based; details: hepg2, 72 h

SMILES: CCc1ccc(S(=O)(=O)Nc2ccc(O)cc2)cc1
IC50 [1]: > 20 µM

SMILES: O=S(=O)(Nc1ccc([O-])cc1)c1ccc(-c2ccccc2)cc1.[K+]
IC50 [1]: 5 µM
Activity (Mus musculus): Non-toxic
solubility thermodynamic [2]: 0.108 mg/mL
solubility thermodynamic [3]: > 0.5 mg/mL
IC50 [4]: 12.5 µM

SMILES: CC1=C(/C=C/C(C)=C/C=C/C(C)=C/C(=O)O)C(C)(C)CCC1
inhibition (Chorioallantoic membrane [5]): 67%

SMILES: CC(C)(C)c1ccc(S(=O)(=O)Nc2ccccc2O)cc1
IC50 [1]: 8 µM

SMILES: CC(C)(C)c1ccc(S(=O)(=O)Nc2ccc(O)c3ccccc23)cc1
IC50 [1]: > 20 µM

SMILES: O=S(=O)(Nc1cccc2c(O)cccc12)c1ccc(-c2ccccc2)cc1
IC50 [1]: > 20 µM

SMILES: O=S(=O)(Nc1ccc(O)cc1)c1cccc2cccnc12
IC50 [1]: > 20 µM

SMILES: O=C(O)c1cc(NS(=O)(=O)c2ccc(-c3ccccc3)cc2)ccc1O
IC50 [1]: > 20 µM

SMILES: O=S(=O)(Nc1ccc(O)c(Cl)c1)c1ccc(-c2ccccc2)cc1
IC50 [1]: > 20 µM

SMILES: Cc1ccc(S(=O)(=O)Nc2ccc(O)cc2)cc1
IC50 [1]: > 20 µM

SMILES: CC(C)(C)c1ccc(S(=O)(=O)Nc2cccc(O)c2)cc1
IC50 [1]: 8 µM

SMILES: CC(C)(C)c1ccc(S(=O)(=O)Nc2ccc(O)cc2)cc1
Activity (Chorioallantoic membrane [17]): Non-toxic
inhibition [7]: 40%
IC50 [1]: 5 µM
inhibition (HUVEC [8]): Dose-dependent effect
solubility thermodynamic [2]: 0.0267 mg/mL (≈ 87.6 µM)
inhibition [11]: Dose-dependent effect
Activity (HUVEC [18]): Non-toxic
Activity (HepG2 [19]): Non-toxic
inhibition (HepG2 [12]): Active
inhibition (Chorioallantoic membrane [5]): 65%
inhibition [15]: Active
inhibition (HUVEC [16]): Dose-dependent effect

SMILES: O=S(=O)(Nc1ccc(O)cc1)c1ccc(-c2ccccc2)cc1 [listing 2 of 2 here]
Activity (Chorioallantoic membrane [17]): Non-toxic
IC50 [1]: 2.5 µM
solubility thermodynamic [2]: < 0.00206 mg/mL
solubility thermodynamic [3]: < 0.00206 mg/mL
Activity (HUVEC [18]): Non-toxic
Activity (HepG2 [19]): Non-toxic

SMILES: CC(C)(C)c1ccc(S(=O)(=O)Nc2ccc(O)c3ncccc23)cc1
IC50 [1]: 20 µM
solubility thermodynamic [2]: 0.0128 mg/mL (≈ 36 µM)

Second part, led by results:

inhibition [7]: 40%
inhibition [11]: Dose-dependent effect
inhibition [15]: Active
SMILES: O=S(=O)(Nc1ccc(O)cc1)c1ccc(-c2ccccc2)cc1 [listing 1 of 2 here]
inhibition (U-87MG ATCC [6]): Active
inhibition (HUVEC [8]): Dose-dependent effect
inhibition (U-87MG ATCC [9]): Active
inhibition (U-87MG ATCC [10]): Active
inhibition (HepG2 [12]): Active
inhibition (U-87MG ATCC [13]): Active
inhibition (Chorioallantoic membrane [5]): 69%
inhibition (U-87MG ATCC [14]): Active
inhibition (HUVEC [16]): Dose-dependent effect

IC50 [1]: 20 µM
solubility thermodynamic [2]: 0.00726 mg/mL (≈ 19.3 µM)
SMILES: O=S(=O)(Nc1ccc(O)c2ncccc12)c1ccc(-c2ccccc2)cc1

IC50 [1]: > 20 µM
SMILES: O=S(=O)(Nc1ccc(O)cc1)c1ccc2ccccc2c1

IC50 [1]: > 20 µM
SMILES: O=S(=O)(Nc1cccc2ccc(O)cc12)c1ccc(-c2ccccc2)cc1

IC50 [1]: > 20 µM
SMILES: O=S(=O)(Nc1ccc(O)c(F)c1)c1ccc(-c2ccccc2)cc1

IC50 [1]: > 20 µM
SMILES: O=S(=O)(Nc1ccc(O)c2ccccc12)c1ccc(-c2ccccc2)cc1
